Measurements of several laboratories.
Each line is one published result; the experiments were not run side by side.

SMILES | assay | test system | setting | measurement | result
Oc1ccccc1C=Nc1ccccc1N=Cc1ccccc1O.[Ga+3] | – | water | – | solubility | < 100 µg/mL
CCC(CNc1nc(-c2cn3ccnc3cc2C)nc2ccccc12)c1ccccc1 (centres unmarked) | – | water | – | solubility | 1.3 µM
COc1cc(C(=O)c2nc(-c3cccc4[nH]ccc34)c[nH]2)cc(OC)c1OC | – | PBS | pH 7.4 | thermodynamic solubility | 5.25 µM
CC[C@H](C)[C@@H]1NC(=O)CNC(=O)[C@@H](CC(C)C)NC(=O)[C@@H](C(C)C)NC(=O)[C@H]2CCCN2C(=O)[C@@H](CC(C)C)NC(=O)[C@H](Cc2ccccc2)NC(=O)[C@@H]2CCCN2C(=O)[C@H](CC(C)C)NC(=O)[C@H](CO)NC(=O)CNC(=O)[C@H]([C@@H](C)O)NC1=O | – | aqueous buffer | 18 h, pH 7.4 | solubility | 692 µM
CCCSc1ccc2nc(NC(=O)OC)[nH]c2c1 | – | simulated gastric fluid | 24 h, pH 1.2, 37 °C, acidic | thermodynamic solubility | ~300 µg/mL
c1cc(-c2ccc3ncnc(Nc4ncco4)c3c2)cc(N2C[C@H]3C[C@@H]2CO3)c1 | – | aqueous buffer | pH 7.4, 25 °C | solubility | 6 µM
COc1cc(N2CC[C@@]3(O)C(=O)c4cc(C)c(C)cc4N=C23)ccn1 | – | PBS | pH 7.4 | solubility | 42 µM
CC(C)C[C@H]1C(=O)N[C@H]([C@H](C)O)C(=O)N[C@@H](C)C(=O)N[C@@H](Cc2ccccc2)C(=O)N[C@H](C(=O)O)CSSC[C@H](N)C(=O)N2CCC[C@@H]2C(=O)N[C@@H](CCC(=O)O)C(=O)N[C@@H](C(C)C)C(=O)N2CCC[C@H]2C(=O)N1C | – | aqueous buffer | 18 h, pH 7.4 | solubility | 692 µM
Cc1ccc2c(c1)C(=O)C1(O)CCN(c3ccccc3)C1=N2 (centres unmarked) | – | PBS | pH 7.4 | solubility | 21 µM
O=C1NC2(CCC2)C(=O)N1c1ccc(F)c(C(F)(F)F)c1 | nephelometry | aqueous buffer | – | kinetic solubility | ≤ 50 µg/mL
CC(C)C[C@@H]1NC(=O)[C@H](CCC(=O)O)NC(=O)[C@H]2CCCN2C(=O)[C@@H](N)CSSC[C@@H](C(=O)O)NC(=O)[C@H]2CCCN2C(=O)[C@@H](Cc2ccccc2)NC(=O)[C@H](CC(C)C)NC(=O)[C@H]([C@@H](C)O)NC(=O)[C@H](C(C)C)NC1=O | – | aqueous buffer | 18 h, pH 7.4 | thermodynamic solubility | 679 µM
CC1(CC(F)(F)F)NC(=O)N(c2ccc(F)c(C(F)(F)F)c2)C1=O (centres unmarked) | nephelometry | aqueous buffer | – | kinetic solubility | ≤ 50 µg/mL
CN(C)CCOc1ccc(C=Nc2ccccc2N=Cc2ccc(OCCN(C)C)cc2O)c(O)c1.[Ga+3] | – | water | – | solubility | > 50000 µg/mL
CC(C)C[C@H]1C(=O)N2CCC[C@H]2C(=O)N[C@@H](CC(N)=O)C(=O)N[C@H](Cc2ccc(O)cc2)C(=O)N[C@H]([C@H](C)O)C(=O)N[C@@H](Cc2ccc(O)cc2)C(=O)N[C@H](C(=O)O)CSSC[C@H](N)C(=O)N[C@@H](Cc2ccccc2)C(=O)N[C@@H](C(C)C)C(=O)N1C | – | aqueous buffer | 18 h, pH 7.4 | thermodynamic solubility | 760 µM
